Screening data as filed in PubChem BioAssay.
Only some compounds are listed: those with a hit (about 27% of all), similar ones and a draw of the others.
Cav3 T inh = human Cav3.2 channel inhibition, primary screen | Cav3.2-expressing cells, Fluo-4 calcium fluorescence FDSS; active compounds read low | B-score at 10 µM | actives 4% (n = 100,000) | AID 449739 | O95180;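 active means single-dose well whose peak fluorescence ratio is a statistical outlier from its plate by either plate-standardised score or position-corrected B-score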
CYP2C9 inhib = blocks human cytochrome P450 2C9; P11712; actives 20% (n = 96,000); CYP2C9 Supersomes, luciferin-H conversion, luminescence; inhibition, % at 5 µM;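 active means blocking of liver enzyme CYP2C9 beyond about 50% at 5 µM, limit read from the data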
Target sequence (P11712 whole entry, looked up): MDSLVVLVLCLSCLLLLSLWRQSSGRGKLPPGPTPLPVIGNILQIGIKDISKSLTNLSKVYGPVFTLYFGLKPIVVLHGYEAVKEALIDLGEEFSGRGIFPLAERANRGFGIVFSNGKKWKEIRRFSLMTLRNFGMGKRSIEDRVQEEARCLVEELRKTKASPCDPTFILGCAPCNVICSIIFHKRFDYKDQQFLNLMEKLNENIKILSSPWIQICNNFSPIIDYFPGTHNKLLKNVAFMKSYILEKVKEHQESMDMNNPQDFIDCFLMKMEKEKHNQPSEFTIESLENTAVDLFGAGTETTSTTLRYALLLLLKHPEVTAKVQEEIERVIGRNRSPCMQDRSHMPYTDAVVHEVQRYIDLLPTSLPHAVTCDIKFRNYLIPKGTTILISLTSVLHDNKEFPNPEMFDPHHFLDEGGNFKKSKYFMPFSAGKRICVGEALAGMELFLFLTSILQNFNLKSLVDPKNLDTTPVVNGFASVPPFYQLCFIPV
CYP2C19 inhib = human CYP2C19 inhibition. P33261. CYP2C19 Supersomes, luciferin-H EGE luminescence, 30 min. inhibition, % at 5 µM. actives 21% (n = 96,000). AID 778;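 active means CYP2C19 inhibition above a set limit at 5 µM in the primary screen, cut at about 50% in these data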;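 further: plate controls were negative control wells for no effect and 2.5 mM tranylcypromine positive control for full effect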
CYP2C9 act = CYP2C9 (human) activation. P11712. recombinant CYP2C9, luciferin-H conversion, luminescence; active compounds read high; factor 1 = untreated enzyme, 0 = blocked. activation factor at 5 µM. actives 1.4% (n = 96,000). AID 1024;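 active means activation factor of 2 or more for CYP2C9 at a 5 µM dose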;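 further: 0 = sulfaphenazole-blocked wells and 1 = vehicle-only wells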
HIV Rev-RRE inh = HIV Rev-RRE protein-RNA interaction inhibition | P05866 | Rev peptide-RRE RNA binding, FRET | inhibition, % at 8 µM | actives 0.79% (n = 97,000) | AID 704;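 active means inhibition above the screen-wide mean plus 3 SD, cut at about 35% in these data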;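 further: 0% = median DMSO wells and 100% = median Neomycin B control wells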
Target sequence (P05866 whole entry, looked up): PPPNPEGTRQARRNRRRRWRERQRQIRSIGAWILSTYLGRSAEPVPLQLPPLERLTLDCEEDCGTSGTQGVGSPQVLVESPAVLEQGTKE
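Material: labelled RRE RNA duplex and labelled Rev peptide / Buffer or medium: HEPES pH 7.5 salt buffer with EDTA / Compound dosing: single point, 8 µM final nominal compound concentration / Benchmarks: DMSO low control, neomycin B high control / Timing: 5 min preincubation and 15 min binding, 25 °C / Technique: FRET fluorescence readout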
CYP2C19 act = increases human CYP2C19 enzyme activity; P33261; recombinant CYP2C19, luciferin-H EGE luminescence; active compounds read high; 0 = fully inhibited enzyme, 1 = untreated enzyme; activation factor at 5 µM; 96,000 tested, under 10 active; AID 1025;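 active means activation factor of at least 2 at 5 µM in the primary screen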;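 further: 0 = wells with 2.5 mM tranylcypromine and 1 = vehicle-only wells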
* hit, by the source's call; / = no result shown; [ ] = remark or other dose.

SMILES	Cav3 T inh	CYP2C9 inhib	CYP2C19 inhib	CYP2C9 act	HIV Rev-RRE inh	CYP2C19 act
O=C(NCCCn1ccnc1)c1cc(-c2cccs2)on1	0.648	47.7	79.3*	0.5	7.5	0.2
CS(=O)(=O)N(CC(=O)N1CCCCCC1)c1ccc(Br)cc1	0.687	36.7	76.8*	0.6	2.0	0.2
O=C1NCC2=C1C(c1ccc(Br)cc1)Nc1ccccc1N2 (stereo unspecified)	/	54.9*	21.6	0.5	0.5	0.8
O=S(=O)(NCC1CCCO1)c1ccc(S(=O)(=O)N2CCCC2)cc1 (stereo unspecified)	1.11	9.7	4.5	0.9	2.7	1
CC(=O)Nc1ccc(NC(=O)c2ccccc2N(C)S(C)(=O)=O)cc1	0.535	-13.1	-15.5	1.1	8.1	1.2
CCCC(c1nnnn1C1CCCCC1)N1CCN(c2ncccn2)CC1 (stereo unspecified)	0.0019	81.3*	36.3	0.2	1.4	0.6
NC(=O)CC(NC(=S)NCc1ccccc1)C(=O)O (stereo unspecified)	0.333	9.3	2.4	0.9	9.2	1
CC(C)(C)c1ccc(/C([O-])=C(/C(=S)NCc2ccco2)[n+]2ccccc2)cc1	-0.978	25.7	1.6	0.7	1.5	1
O=C(Cn1cnc2c(oc3ccccc32)c1=O)NCC1CCCO1 (stereo unspecified)	0.195	16.7	-2.3	0.8	7.4	1
O=C(CCN(CCO)Cc1ccccc1)Nc1ccc(Br)cc1	-0.617	63.4*	69.4*	0.4	2.7	0.3
COCCN(C(=O)Nc1ccccc1)c1ccccc1	0.734	7.2	15.1	0.9	1.7	0.8
O=C(COc1ccc2ccccc2c1Br)Nc1ncn[nH]1	0.208	9.4	56.5*	0.9	/	0.4
O=C(c1cccc(S(=O)(=O)N2CCCCC2)c1)N1CCOCC1	1.29	5.0	2.0	0.9	0.4	1
Cc1ccc(-n2c(C)nn(-c3ncc(C(F)(F)F)cc3Cl)c2=O)cc1	-0.544	11.1	4.5	0.9	-3.7	1
CCOC(=O)c1sc(-c2ccccc2)cc1NC(=O)CSc1nnnn1C	-0.363	-1.7	-2.2	1	8.7	1
CCOc1ccc(NC(=O)CSc2nnc(C)n2CCCOC)cc1	0.0747	9.1	26.8	0.9	1.5	0.7
Cc1cc(C(=O)CSc2nnc(Nc3ccccc3F)s2)c(C)n1CC1CCCO1 (stereo unspecified)	-6.94*	55.5*	53.2*	0.4	2.8	0.5
CCc1nccn1S(=O)(=O)c1ccc2ccccc2c1	-1.42	-72.5	24.9	1.7	/	0.8
CCCCC(=O)NC(N1CCCCC1)C(Cl)(Cl)Cl (stereo unspecified)	-2.57	17.7	58.9*	0.8	-4.2	0.4
CC(O)CNc1nc2c(c(=O)n(C)c(=O)n2C)n1Cc1cccc(Br)c1 (stereo unspecified)	1.92	60.5*	43.7	0.4	0.3	0.6
CCOC(=O)c1ccc2ncc(C(=O)OCC)c(NCCCN3CCOCC3)c2c1	-0.32	87.5*	82.7*	0.1	-4.7	0.2
CCCOc1ccc(N)cc1N	/	32.0	16.7	0.7	101.0*[fluorescence artefact?]	0.8
CS(=O)(=O)c1nc(-c2ccccc2)cc(-c2ccccc2)c1C#N	0.636	21.8	6.9	0.8	6.0	0.9
Nc1nonc1-n1nnc(C(=O)c2ccccc2)c1-c1ccccc1	-3.4	90.9*	98.1*	0.1	7.9	0
CCc1ccccc1NC(=O)CN1C(=O)C2CCCN2c2ncc(Cl)cc21 (stereo unspecified)	-3.23	53.5*	55.0*	0.5	8.3	0.4
SMILES	Cav3 T inh	CYP2C9 inhib	CYP2C19 inhib	CYP2C9 act	HIV Rev-RRE inh	CYP2C19 act
COc1cccc(Cn2c(C3CC3)nc3ccc(NC(=O)c4ccco4)cc3c2=O)c1	-1.65	6.4	6.4	0.9	3.5	0.9
O=C(CSc1nc2ccccc2o1)Nc1ccccc1N1CCOCC1	/	94.7*	91.9*	0.1	4.3	0.1
COC(C[C@H](O)C[C@@H](O)COCc1ccccc1)OC	-0.732	/	/	/	/	/
Cc1ccc(C(=O)CSc2n[nH]c(C)n2)cc1	0.196	-15.0	52.2*	1.1	4.7	0.5
Cc1cc(Br)ccc1SCC(=O)OCC(=O)N1CCN(C(=O)c2ccco2)CC1	0.085	61.3*	66.3*	0.4	3.7	0.3
CCc1cccc2c(=O)c(C(=O)N3CCCCCC3)c[nH]c12	-0.235	5.3	1.9	0.9	0.4	1
CCCCOc1ccc(S(=O)(=O)NNC(=O)C2Cc3c(ccc4ccccc34)O2)cc1 (stereo unspecified)	-1.47	37.8	12.6	0.6	3.4	0.9
COc1cccc(-n2c(SCC(=O)Nc3cc(C)on3)nc3c([nH]c4ccccc43)c2=O)c1	-1.33	54.3*	1.9	0.5	-5.8	1
CCCCN(CCCC)CC(O)CN1C(=O)NC(C)(C)C1=O (stereo unspecified)	0.011	-23.4	-21.2	1.2	8.0	1.2
O=C(CSC(=S)N1CCOCC1)Nc1nc(-c2ccccc2)c(-c2ccccc2)o1	-2.67	12.2	26.2	0.9	9.1	0.7
CCCC(=O)N1CCc2cc(OC)c(OC)cc2C1c1cc2cc3c(cc2[nH]c1=O)OCO3 (stereo unspecified)	-0.108	/	/	/	2.6	/
CCOC(=O)C1=NN(c2ccc(Cl)cc2)C(c2ccccc2)CC1=O (stereo unspecified)	-2.69	/	/	/	5.8	/
Cc1cccc(NC(=O)CSc2nc3ccc(NC(=O)CSc4nnnn4-c4ccccc4)cc3s2)c1C	/	68.4*	18.9	0.3	6.3	0.8
COc1ccc(NC(=O)CN(C)S(=O)(=O)c2ccccc2)c([N+](=O)[O-])c1	-0.32	25.9	16.0	0.7	4.6	0.8
Cn1c(=O)c2c(ncn2Cc2ccccc2)n(C)c1=O	/	/	/	/	2.3	/
O=C(Cn1c(C(=O)N2CCc3ccccc3C2)cc2sccc21)c1ccccc1	-1.78	64.1*	68.6*	0.4	10.2	0.3
C=CCS/C(=N\n1cnc2ccccc2c1=O)N1CCCCC1	-0.625	51.3*	16.4	0.5	7.8	0.8
CCOC(=O)C1/C(=N\O)CC(C)(O)C(C(=O)OCC)C1c1ccc(N(C)C)cc1 (stereo unspecified)	0.0238	20.8	83.6*	0.8	-0.3	0.2
CCn1c(COc2cccc(C)c2)nnc1SCC(=O)CC(=O)Nc1ccccc1OC	-3.24	-212.8	35.6	3.1*	-3.8	0.6
